Starred links: 1 amine or outer side, 2 acyl side, 3 side chain; linkers in the order of their positions; H or OH if unused. Positions of bridges follow the written chain, without caps; N, C: chain ends. Non-standard residues stand in square brackets, D forms with d. Residues, ends and D or L forms follow the SMILES beside them. X4 = O=C([C@@H](N[*:1])[C@@H](S[*:3])c1ccccc1)[*:2]; X1 = O=C([C@@H](N[*:1])[C@H](S[*:3])c1ccccc1)[*:2]; NMeR = CN[C@@H](CCCNC(=N)N)C(=O)O

Test [1] has as its target Integrin alpha-IIb/beta-3 (Homo sapiens, UniProt P05106+P08514). Kind of test: Tested for inhibition of fibrinogen binding to purified GPIIb/IIIa isolated from human platelets and reconstituted in liposomes. The method, boiled down: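 Displacement of [¹²⁵I]fibrinogen from purified human platelet GPIIb/IIIa incorporated into phospholipid vesicles. Values without statistical limits come from a single determination.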

The species named for a further test is Canis familiaris. Kind of test: Inhibition of platelet aggregation in canine platelet rich plasma induced by ADP. The test is classed as functional, Canis lupus familiaris. The method, boiled down:
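Citrated canine PRP aggregation read optically by light transmittance. Peptide stock was 12 mM in 0.2 M acetic acid. Final 200 µM peptide and 10 µM ADP, pH 7.7, after 5-min preincubation with peptide.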

Sequence of Integrin alpha-IIb/beta-3 (P05106 27-788 limits assumed): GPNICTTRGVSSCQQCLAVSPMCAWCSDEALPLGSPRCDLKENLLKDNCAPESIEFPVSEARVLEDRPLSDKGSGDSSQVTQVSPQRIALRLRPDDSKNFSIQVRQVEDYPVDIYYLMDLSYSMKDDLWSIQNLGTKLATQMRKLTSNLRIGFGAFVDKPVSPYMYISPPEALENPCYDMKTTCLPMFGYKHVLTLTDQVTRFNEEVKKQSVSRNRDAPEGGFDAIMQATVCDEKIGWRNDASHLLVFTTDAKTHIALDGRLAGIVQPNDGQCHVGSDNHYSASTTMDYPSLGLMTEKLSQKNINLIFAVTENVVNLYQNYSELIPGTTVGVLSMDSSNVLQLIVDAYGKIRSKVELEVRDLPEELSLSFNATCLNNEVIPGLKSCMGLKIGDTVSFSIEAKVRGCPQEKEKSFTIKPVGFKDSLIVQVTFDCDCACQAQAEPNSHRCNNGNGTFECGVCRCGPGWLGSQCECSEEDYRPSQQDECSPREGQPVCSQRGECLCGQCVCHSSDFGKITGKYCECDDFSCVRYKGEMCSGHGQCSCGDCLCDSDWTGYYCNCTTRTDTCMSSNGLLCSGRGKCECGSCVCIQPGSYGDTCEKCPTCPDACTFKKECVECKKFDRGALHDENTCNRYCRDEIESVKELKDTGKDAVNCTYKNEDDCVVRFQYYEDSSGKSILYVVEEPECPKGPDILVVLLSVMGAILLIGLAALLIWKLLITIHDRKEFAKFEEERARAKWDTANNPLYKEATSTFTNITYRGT
Sequence of Integrin alpha-IIb/beta-3 (P08514 32-887 limits assumed): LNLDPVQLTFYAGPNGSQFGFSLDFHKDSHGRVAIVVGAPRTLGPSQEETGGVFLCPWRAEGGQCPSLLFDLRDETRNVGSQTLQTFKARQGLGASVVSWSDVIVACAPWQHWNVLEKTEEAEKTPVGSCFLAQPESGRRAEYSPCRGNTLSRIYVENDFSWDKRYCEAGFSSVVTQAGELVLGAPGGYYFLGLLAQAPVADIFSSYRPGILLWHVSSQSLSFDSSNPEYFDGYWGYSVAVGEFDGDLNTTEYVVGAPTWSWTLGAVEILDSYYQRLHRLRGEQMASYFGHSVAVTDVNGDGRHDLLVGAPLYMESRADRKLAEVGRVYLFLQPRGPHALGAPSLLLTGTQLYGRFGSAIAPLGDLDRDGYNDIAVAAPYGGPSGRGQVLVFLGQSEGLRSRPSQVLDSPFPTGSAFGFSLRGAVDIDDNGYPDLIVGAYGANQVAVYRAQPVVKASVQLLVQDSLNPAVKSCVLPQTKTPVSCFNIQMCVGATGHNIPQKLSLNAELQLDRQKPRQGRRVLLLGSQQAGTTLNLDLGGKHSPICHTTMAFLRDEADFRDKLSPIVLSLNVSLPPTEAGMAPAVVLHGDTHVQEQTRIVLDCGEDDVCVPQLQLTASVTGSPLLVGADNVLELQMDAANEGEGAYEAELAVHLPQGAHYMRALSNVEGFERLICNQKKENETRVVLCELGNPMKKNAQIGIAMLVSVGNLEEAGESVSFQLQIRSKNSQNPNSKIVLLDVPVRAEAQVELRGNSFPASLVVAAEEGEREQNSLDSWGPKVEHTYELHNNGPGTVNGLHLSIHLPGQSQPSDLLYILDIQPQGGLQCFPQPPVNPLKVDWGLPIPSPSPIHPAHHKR
Sequence of Integrin alpha-IIb/beta-3 (P08514 891-1039 limits assumed): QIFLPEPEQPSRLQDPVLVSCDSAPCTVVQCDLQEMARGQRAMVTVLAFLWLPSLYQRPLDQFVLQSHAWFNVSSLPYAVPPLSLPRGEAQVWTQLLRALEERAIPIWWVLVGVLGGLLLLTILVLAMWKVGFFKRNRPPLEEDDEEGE

Regarding `CC(=O)N[C@@H](CCCN=C(N)N)C(=O)NCC(=O)N[C@@H](CC(=O)O)C(N)=O`, the affinity in test [1], expressed as Ki, was 4.2 µM. On to `CN1C(=O)c2ccccc2SSc2ccccc2NC(=O)[C@H](CC(=O)O)NC(=O)CNC(=O)[C@H]1CCCN=C(N)N`, for which the concentration for half-maximal inhibition (IC50) (as a rule, the concentration that inhibits the measured activity by half) in the test filed under Canis familiaris (Canis lupus familiaris, Plasma) came to 26 µM. On to `CC(=O)N[C@@H]1CSSC(C)(C)[C@H](C(N)=O)NC(=O)[C@@H](CC(=O)O)NC(=O)CNC(=O)[C@H](CCCNC(=N)N)NC1=O`, for which the IC50 in the test filed under Canis familiaris (Canis lupus familiaris, Plasma) turned out to be 4.12 µM. Also, the affinity in test [1], expressed as Ki, was 0.72 µM. For `CN1CC(=O)N[C@@H](CCCNC(=N)N)C(=O)NCC(=O)N[C@@H](CC(=O)O)C(=O)Nc2ccccc2SSc2ccccc2C1=O` the same measures were 3.46 µM and 0.143 µM.

In the test listed under Canis familiaris (Canis lupus familiaris, Plasma), `CC(=O)N[C@@H]1CSSC(C)(C)[C@H](C(N)=O)NC(=O)[C@@H](CC(=O)O)NC(=O)CNC(=O)[C@@H](CCCN=C(N)N)N(Cc2ccccc2)C1=O` had an IC50 of 7.74 µM. Further, in test [1], the Ki (as a rule, a measure of affinity in units of concentration, obtained from inhibition or displacement) is above 100 µM. For `CN1C(=O)[C@@H]2CCCN2C(=O)c2ccccc2SSc2ccccc2NC(=O)[C@H](CC(=O)O)NC(=O)CNC(=O)[C@@H]1CCCN=C(N)N` the same measures were 1.01 µM and 0.82 µM. For `CN1C(=O)c2ccccc2SSCCNC(=O)[C@@H](CC(=O)O)NC(=O)CNC(=O)[C@H]1CCCNC(=N)N` the same measures were 0.236 µM and 0.0095 µM. The molecule `CN1C(=O)c2ccccc2SSc2ccccc2NC(=O)[C@@H](CC(=O)O)NC(=O)CNC(=O)[C@@H]1CCCN=C(N)N` returned an IC50 in the test listed under Canis familiaris (Canis lupus familiaris, Plasma) of 0.6 µM. That is a sub-micromolar value. Molecule `CC(=O)N[C@H]1CSSC(C)(C)[C@H](C(N)=O)NC(=O)[C@@H](CC(=O)O)NC(=O)CNC(=O)[C@@H](CCCNC(=N)N)NC1=O` displayed an IC50 in the test filed under Canis familiaris (Canis lupus familiaris, Plasma) of 98.7 µM. The same molecule showed an inhibition constant Ki in test [1] of 2.65 µM. In the same order, the values of `CC(=O)N[C@@H]1CSSC(C)(C)[C@H](C(N)=O)NC(=O)[C@H](CC(=O)O)NC(=O)CNC(=O)[C@@H](CCCNC(=N)N)NC1=O` are above 200 µM and above 1000 µM. In turn, `CC(=O)N[C@H]1CSSC(C)(C)[C@@H](C(N)=O)NC(=O)[C@H](CC(=O)O)NC(=O)CNC(=O)[C@H](CCCNC(=N)N)N(C)C(=O)[C@@H]2CCCN2C1=O` returned an inhibition constant (Ki) in test [1] above 10 µM. In the case of `CC(=O)N[C@@H]1CSSC(C)(C)[C@H](C(N)=O)NC(=O)[C@@H](CC(=O)O)NC(=O)CNC(=O)[C@@H](CCCN=C(N)N)N(C)C(=O)[C@@H]2CCCN2C1=O`, inhibition in the test listed under Canis familiaris (Canis lupus familiaris, Plasma) was half-maximal at 24.4 µM (IC50). `CC(=O)N[C@H]1CSS[C@H](c2ccccc2)[C@@H](C(=O)O)NC(=O)[C@H](CC(=O)O)NC(=O)CNC(=O)[C@H](CCCNC(=N)N)N(C)C1=O` (Ac-C[NMeR]GD[X1]-OH; disulfide 1-5): the Ki in test [1] amounted to 0.0021 µM.

In the test listed under Canis familiaris (Canis lupus familiaris, Plasma), `CC(=O)N[C@H]1CSS[C@H](c2ccccc2)[C@@H](C(=O)O)NC(=O)[C@H](CC(=O)O)NC(=O)CNC(=O)[C@H](CCCN=C(N)N)N(C)C1=O` (Ac-C[NMeR]GD[X1]-OH; disulfide 1-5) registered an IC50 of 0.04 µM.

The molecule `CC(=O)N[C@H]1CSS[C@@H](c2ccccc2)[C@@H](C(N)=O)NC(=O)[C@H](CC(=O)O)NC(=O)CNC(=O)[C@H](CCCNC(=N)N)N(C)C1=O` (Ac-C[NMeR]GD[X4]-NH2; disulfide 1-5) showed a Ki in test [1] of 0.045 µM. `CC(=O)N[C@H]1CSS[C@@H](c2ccccc2)[C@@H](C(N)=O)NC(=O)[C@H](CC(=O)O)NC(=O)CNC(=O)[C@H](CCCN=C(N)N)N(C)C1=O` (Ac-C[NMeR]GD[X4]-NH2; disulfide 1-5) gave a half-inhibitory concentration (IC50) in the test filed under Canis familiaris (Canis lupus familiaris, Plasma) of 0.05 µM. In turn, `CC(=O)N[C@H]1CSSC[C@@H](C(N)=O)NC(=O)[C@H](CC(=O)O)NC(=O)CNC(=O)[C@H](CCCN=C(N)N)NC1=O` (single isomer, unassigned) showed a half-inhibitory concentration (IC50) in the test filed under Canis familiaris (Canis lupus familiaris, Plasma) of 16.2 µM. Take `CC(=O)N[C@H]1CSSC(C)(C)[C@@H](C(N)=O)NC(=O)[C@H](CC(=O)O)NC(=O)CNC(=O)[C@H](CCCN=C(N)N)NC(=O)CNC1=O` (single isomer, unassigned) [listing 1 of 2 here]: the affinity in test [1] corresponds to a Ki of 0.61 µM. Take `CC(=O)N[C@H]1CSSC(C)(C)[C@@H](C(N)=O)NC(=O)[C@H](CC(=O)O)NC(=O)CNC(=O)[C@H](CCCN=C(N)N)NC(=O)CNC1=O` (single isomer, unassigned) [listing 2 of 2 here]: in the test listed under Canis familiaris (Canis lupus familiaris, Plasma), the IC50 was 11.4 µM. The same measure, in the same setting: in the case of `CN1C(=O)c2ccccc2SSc2ccccc2NC(=O)[C@H](CC(=O)O)NC(=O)CNC(=O)[C@@H]1CCCN=C(N)N` (single isomer, unassigned) it was 0.09 µM; in that of `CCN1C(=O)[C@@H](NC(C)=O)CSSC(C)(C)[C@@H](C(N)=O)NC(=O)[C@H](CC(=O)O)NC(=O)CNC(=O)[C@@H]1CCCN=C(N)N` (single isomer, unassigned), 0.9 µM.

`CCN1C(=O)[C@H](NC(C)=O)CSSC(C)(C)[C@H](C(N)=O)NC(=O)[C@@H](CC(=O)O)NC(=O)CNC(=O)[C@H]1CCCNC(=N)N` (single isomer, unassigned) gave an inhibitory constant (Ki) in test [1] of 0.065 µM. This lies in the double-digit nanomolar range.

Take `CC(=O)N[C@H]1CSSC(C)(C)[C@@H](C(N)=O)NC(=O)[C@H](CC(=O)O)NC(=O)CNC(=O)[C@H](CCCNC(=N)N)NC(=O)CN(C)C1=O` (single isomer, unassigned): the Ki in test [1] is 0.077 µM. The Ki values of the last two molecules are within 1.5-fold of each other. On to `CC(=O)N[C@H]1CSSC(C)(C)[C@@H](C(N)=O)NC(=O)[C@H](CC(=O)O)NC(=O)CNC(=O)[C@H](CCCN=C(N)N)NC(=O)CN(C)C1=O` (single isomer, unassigned), for which, in the test filed under Canis familiaris (Canis lupus familiaris, Plasma), the IC50 is 1.2 µM.

In the test listed under Canis familiaris (Canis lupus familiaris, Plasma), `N=C(N)NCCC[C@@H]1NC(=O)c2ccccc2SSC[C@@H](C(N)=O)NC(=O)[C@H](CC(=O)O)NC(=O)CNC1=O` (single isomer, unassigned) showed an IC50 of 8.08 µM.

On to `CC(=O)N[C@H]1CSSc2ccccc2NC(=O)[C@H](CC(=O)O)NC(=O)CNC(=O)[C@H](CCCNC(=N)N)NC1=O` (single isomer, unassigned), for which, in test [1], the Ki is 0.28 µM. As to `CC(=O)N[C@H]1CSSc2ccccc2NC(=O)[C@H](CC(=O)O)NC(=O)CNC(=O)[C@H](CCCN=C(N)N)NC1=O` (single isomer, unassigned), the 50% inhibitory concentration (IC50) in the test filed under Canis familiaris (Canis lupus familiaris, Plasma) was 9.71 µM. In other words, the single-digit micromolar range. On to `CC(=O)N[C@H]1CSSc2ccccc2NC(=O)[C@H](CC(=O)O)NC(=O)CNC(=O)[C@H](CCCN=C(N)N)N(C)C1=O` (single isomer, unassigned), for which it took 0.17 µM to reach half-maximal inhibition in the test filed under Canis familiaris (Canis lupus familiaris, Plasma) (IC50). In turn, `CC(=O)N[C@H]1CSSc2ccccc2NC(=O)[C@H](CC(=O)O)NC(=O)CNC(=O)[C@H](CCCNC(=N)N)N(C)C1=O` (single isomer, unassigned) gave an inhibition constant Ki in test [1] of 0.026 µM. Take `CC(=O)N[C@H]1CSSC(C)(C)[C@@H](C(N)=O)NC(=O)[C@H](CC(=O)O)N(C)C(=O)CNC(=O)[C@H](CCCNC(=N)N)NC1=O` (single isomer, unassigned): in test [1], the affinity, expressed as Ki, was 25.3 µM.

In the test listed under Canis familiaris (Canis lupus familiaris, Plasma), `CC(=O)N[C@H]1CSSC(C)(C)[C@@H](C(N)=O)NC(=O)[C@H](CC(=O)O)N(C)C(=O)CNC(=O)[C@H](CCCN=C(N)N)NC1=O` (single isomer, unassigned) displayed a half-inhibitory concentration (IC50) of 137 µM.

`CC(=O)N[C@H]1CSSC(C)(C)[C@@H](C(N)=O)NC(=O)[C@H](CC(=O)O)N(C)C(=O)CNC(=O)[C@H](CCCN=C(N)N)N(C)C1=O` (single isomer, unassigned) had an IC50 in the test listed under Canis familiaris (Canis lupus familiaris, Plasma) of 23.4 µM. The molecule `CC(=O)N[C@H]1CSSC(C)(C)[C@@H](C(N)=O)NC(=O)[C@H](CC(=O)O)N(C)C(=O)CNC(=O)[C@H](CCCNC(=N)N)N(C)C1=O` (single isomer, unassigned) gave a Ki in test [1] of 7.04 µM. As for `CC(=O)N[C@@H]1CSSC(C)(C)[C@H](C(N)=O)NC(=O)C(CC(=O)O)NC(=O)CNC(=O)C(CCCN=C(N)N)NC1=O` (single isomer, unassigned; 12), in the test filed under Canis familiaris, the half-maximal inhibitory concentration (IC50) was 4.12 µM.

(Values after ChEMBL document CHEMBL1127669, “Conformationally constrained peptides and semipeptides derived from RGD as potent inhibitors of the platelet fibrinogen receptor and platelet aggregation” (J Med Chem, 1994).)
